Sequences and labels used below:
B1: tRNA (parent)
chain: GUUCCGUUGGCGUAAUGGUAACGCGUCUCCCUCCUAAGGAGAAGACUGCGGGUUCGAGUCCCGUACGGAACG

Variants at the floor of the assay were thinned out.

This data set covers variants of B1. Put plainly: yeast fitness relative to wild type (ratio to wild type); higher = fitter; tRNA-Arg(CCU), competitive growth, 37 C, YPD. The method, boiled down: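 Variants of the tRNA-Arg(CCU) gene were chemically synthesised with a 3% per-site mutation rate across 69 sites and placed at the native genomic locus in Saccharomyces cerevisiae. Six parallel replicates of the pooled strains were competed in YPD at 37°C for 24 hours, and gene amplicons from the start and end populations were read by 100-nucleotide paired-end sequencing. Darwinian fitness relative to wild type was derived from changes in genotype frequencies. Genotypes required ≥ 100 starting reads, and estimates < 0.5 were set to 0.5.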
As for U3A U19A, the yeast fitness worked out at 1.02. For the variant U3A C24U C46U G48A C49G, the yeast fitness is not above 0.5. For the variant U3C A20G A57U, the yeast fitness was found to be 0.597. U3A C49U C60U A70G: the yeast fitness worked out at 0.551.

As to U3C A14C A20C, the yeast fitness was not above 0.5. With U3A U32G G39C G52C the figure was not above 0.5; with U3C A21G A43U A65C G68C, not above 0.5. With U3A U7C C27G C29G C34U the figure was 0.528; with U3A C49A U53G A57U, 0.798.

U3A G25A C49G A65G A69U: the yeast fitness is not above 0.5. Consider U3A U19A G68C, for which the yeast fitness turned out to be 0.712.

For the variant U3C A15U C34U A43G U54C, the yeast fitness was not above 0.5. As for U3A U32C, the figure is 1; as for U3A G6U G12C C22A C55G, not above 0.5.

Regarding U3C A36U G39A, the yeast fitness was not above 0.5. As for U3C A15U C34U A43G, the figure is 0.545; as for U3A C30G G38C, 0.987.

For U3A G41C, the yeast fitness is 0.694.

Take U3A G41A: the yeast fitness is 0.754. With U3A G9A C29U the figure was 0.751. As for U3A C29G, the figure is 0.575; as for U3C A14C A21G A37U C49A C60G, 0.629. With U3A C29A A37G the figure was not above 0.5; with U3C A20U C30A, 0.568. Turning to U3A G17A C22U C66U, the yeast fitness was determined as 0.616. With U3A C30G C31U C61U the figure was not above 0.5; with U3A C27U C55A, 0.535. As for U3A C30U A42G, the figure is 0.757; as for U3A U7A C49A, 0.542; as for U3A C31U A36C, 0.571. As for U3A C33G C34G U35A G44A, the figure is 0.556. U3A C24A C27U G56C C66U: the yeast fitness was not above 0.5.

As to U3A G12C U13C C66U, the yeast fitness was determined as 0.664. With U3A U7A C22U C49A the figure was not above 0.5. As for U3A G17A, the figure is 0.829. With U3A C55U G56C the figure was not above 0.5; with U3A U8C, 0.925; with U3A U8A, 0.723. In the case of U3A C24U A40U G48A, the yeast fitness was not above 0.5.

For the variant U3C A37C A70U, the yeast fitness is 0.683. As for U3C A37C A70G, the figure is 0.555; as for U3A C46U C49U U53C, not above 0.5; as for U3A G9A U19A C61G, not above 0.5. With U3A U13A G23C A36C A70C, the yeast fitness amounted to 0.596. Consider U3A G12A U19A, for which the yeast fitness is 0.763.

For the variant U3A U8A U32A U47A A57U, the yeast fitness is not above 0.5. As for U3C A15G G25C C66G, the figure is not above 0.5; as for U3A G51C, not above 0.5; as for U3A C34A C60U, not above 0.5. As for U3A G9C C34U, the figure is 0.548; as for U3A G39A, 0.888; as for U3A G39C, 0.822. As for U3A C27A A43G, the figure is 0.586; as for U3C A21G G38A G56A, not above 0.5; as for U3A C31U U47C, 0.871.

Take U3C A37U G52A A57C C60A: the yeast fitness is not above 0.5. Consider U3A C66U, for which the yeast fitness is 0.891. As for U3A G23A A69C, the figure is 0.571; as for U3A C33U U59C, not above 0.5; as for U3A G6C C34G G38C A45G U59G, not above 0.5. With U3A G25C C34U G41A C49G the figure was not above 0.5; with U3C A20G U59A, 0.684. With U3A C30U G52A, the yeast fitness is not above 0.5. For U3A G9C A20G C29A, the yeast fitness is not above 0.5. With U3A G18A C22U U64C A70G the figure was not above 0.5.

With U3A C24G C31U C62A, the yeast fitness was not above 0.5.

Take U3A U59C: the yeast fitness was determined as 0.884. As for U3A C31A C34A A37C G68C, the figure is not above 0.5; as for U3C A14G C22A C27G G39C, not above 0.5.

Turning to U3A C27A A42G C46G, the yeast fitness was not above 0.5. With U3A G18A C22U U64C the figure was not above 0.5; with U3A U26G C49A C60A, not above 0.5; with U3A C30G C31U G67C, not above 0.5. As for U3A C27U A36G A70U, the figure is 0.729. With U3A U53C C55U the figure was not above 0.5. On to U3A G18A C22U A65U, for which the yeast fitness is not above 0.5. As for U3A G12C G58A, the figure is 0.579. With U3A G48C C55A C66G G67C the figure was not above 0.5; with U3A U16C G68C, not above 0.5. With U3A G18A A45G A57C the figure was not above 0.5. Consider U3A C46A C66U, for which the yeast fitness was 0.734. As for U3A C33U A43C, the figure is not above 0.5. Consider U3A G12C U13C A69C, for which the yeast fitness turned out to be 0.732. With U3A G12C U13C A69U the figure was 1.13; with U3A C61A, 0.778. For the variant U3A C61G, the yeast fitness is 0.767. As for U3A C60U C66G, the figure is 0.658. In the case of U3A U47C G51A U53C, the yeast fitness was not above 0.5. For the variant U3A C24U G39A, the yeast fitness was not above 0.5.

As to U3A G12A A20C C29G G67A, the yeast fitness was not above 0.5. In the case of U3A C30U G50C, the yeast fitness is not above 0.5. As for U3A C31U G52A, the figure is 0.614; as for U3A C29G G38A C62G, not above 0.5.

For U3A C30G A57C G58C, the yeast fitness was not above 0.5. U3C A21G G44C G63C: the yeast fitness was not above 0.5. As for U3C A14U A20C C30G C55U, the figure is not above 0.5; as for U3A G6A, 0.981; as for U3A C24U G39A C55A, not above 0.5. With U3A G9C A20C A21C G25A G56A U64C the figure was 0.73; with U3C A15G C30A A57G, not above 0.5; with U3A U64G, 0.831. With U3A U64C the figure was 1.01.

With U3A U7A G23C A42C U47A C49G, the yeast fitness was not above 0.5. Regarding U3A U47A, the yeast fitness turned out to be 0.744. With U3A U47C the figure was 0.835; with U3C A20U, 0.866; with U3A U13G A70C, 0.784.

With U3A G48A G67A, the yeast fitness stood at 0.541.

For U3A G6C A20U A36U, the yeast fitness amounted to 0.571. With U3A G9A A14G C49U the figure was not above 0.5. As for U3A G17C G38A, the figure is 0.557; as for U3A U19C C22G A45U, not above 0.5; as for U3A C30G C55U, 0.673.

As for U3A U8C C30G C33U, the yeast fitness was not above 0.5. For the variant U3A G38A C66U, the yeast fitness was not above 0.5. With U3C A21U G67C the figure was not above 0.5; with U3A G18C U28A, not above 0.5. With U3C A20G C24U G38A G58C the figure was not above 0.5; with U3A C60A C61U A69U, 0.597. As for U3A U8A C31G A40C C66U, the figure is not above 0.5. As for U3C A21G C27A A36U A40G, the yeast fitness is not above 0.5.

Regarding U3C A37C G38A G52A G63A, the yeast fitness is not above 0.5.

As to U3C A14U A65C, the yeast fitness is not above 0.5. Consider U3C A15C G17C C24A C31U U35C G68C, for which the yeast fitness was not above 0.5. As for U3A G9C G56C, the figure is not above 0.5; as for U3A C29G C60G, not above 0.5; as for U3C A15G, 1.03. With U3C A20U C24U C30A the figure was 0.656; with U3A G9C A65C, not above 0.5.

Consider U3C A15U C34U A43G C49U, for which the yeast fitness was not above 0.5.

Consider U3C A21G C33G C34G, for which the yeast fitness was not above 0.5.

Turning to U3A G58C, the yeast fitness was determined as 0.987. Consider U3C A14G C30U A45C C46G A65G, for which the yeast fitness was not above 0.5. With U3A C31U A36C A65U the figure was not above 0.5; with U3A U32C A69U, 0.685; with U3A U7G A14U G25A G41C, not above 0.5. With U3C A15C G51C C61A the figure was not above 0.5; with U3A G38C C49U, not above 0.5. As for U3A C27U G41C U64C A70C, the figure is 0.896; as for U3C A21G U32C A43U, 0.722. With U3C A14G C34G A43C, the yeast fitness was not above 0.5. As for U3A G17A C22U G48A C62A, the figure is not above 0.5. As for U3A U7C C62G G63C, the figure is 0.586; as for U3A U35G A43U A57C C62A C66A, not above 0.5; as for U3C A14U A37U C60A, 0.586. Turning to U3A U13A G23C A36C, the yeast fitness stood at 0.529. With U3A G17C A20C U28A C46A the figure was not above 0.5.

For U3A G9A G48A, the yeast fitness was found to be 0.621.

For U3A G9C C24G C30U C34A G51A, the yeast fitness was not above 0.5. Regarding U3C A15G C30A, the yeast fitness is 0.564. For the variant U3A G9C C33G A42U A43U A65C G68C, the yeast fitness was not above 0.5. With U3A G44A A45C U53A C55A U59C C62U the figure was 0.534; with U3A C34G A45G, 0.537; with U3C A14C A45C C60G, 0.591. For U3C A20U G52C, the yeast fitness was not above 0.5. As for U3A G25A G58A, the figure is 0.782; as for U3A U35C G63C, not above 0.5; as for U3A G48A C49G, 0.574. With U3C A15C C34G U47A C55U G68U, the yeast fitness was not above 0.5. With U3A U8C G38C the figure was not above 0.5; with U3C A37C U64A, 0.598; with U3A G68C, 0.822.

Turning to U3A C31G A43U C60G A65C G67C, the yeast fitness came out at 0.664. As for U3A C30G U54C, the figure is 0.502. With U3C A36U the figure was 0.656.

For the variant U3C A20C G23C G56C, the yeast fitness is not above 0.5. With U3A C24G C31U C61A the figure was 0.533.

(Values after the RNAGym collection of RNA variant scans (doi:10.1126/science.aae0568).)
